The test system of data set [1] is Mus musculus. The data set can be described thus: Biodistribution in tumor of C57BL/6J mouse bearing mouse B16F0 cells at 0.37 to 1.85 MBq, iv after 6 hrs by gamma counting method. Format: ADME, organism-based. The conditions noted are these: in vivo. In a few lines: (§1)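 Female C57BL/6J mice (5−6 weeks), s.c. inoculated on left flank with 3 × 10^5 B16F0 cells in Ca2+/Mg2+-free PBS, used 11 days later (tumors 2−12 mm). Radiotracer given via tail vein in 100 μL (~0.37 MBq for 1−24 h, 1.85 MBq for 48 h). Organs dissected, weighed, γ-counted, decay corrected. Expressed as % ID/g against injected-dose dilutions. Mean ± SEM, n = 5.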

Data set [2] has as its system Mus musculus. As to the kind of experiment: Biodistribution in eyes of C57BL/6J mouse bearing mouse B16F0 cells at 0.37 to 1.85 MBq, iv after 3 hrs by gamma counting method. Format: ADME, organism-based, Eye. The following applies: in vivo. The essentials: as §1
Data set [3] has as its system Mus musculus. As to the kind of experiment: Biodistribution in eyes of C57BL/6J mouse bearing mouse B16F0 cells at 0.37 to 1.85 MBq, iv after 24 hrs by gamma counting method. Format: ADME, organism-based, Eye. The following applies: in vivo. The essentials: as §1
The subject of data set [4] is Mus musculus. As to the kind of experiment: Biodistribution in small gastrointestinal tract of C57BL/6J mouse bearing mouse B16F0 cells at 0.37 to 1.85 MBq, iv after 24 hrs by gamma counting method. Format: ADME, organism-based, Small intestine. The conditions noted are these: in vivo. In a few lines: as §1
Data set [5] has as its system Plasma. As to the kind of experiment: Stability in plasma of C57BL/6J mouse bearing mouse B16F0 cells assessed as drug degradation at 0.37 to 1.85 MBq, iv after 24 hrs by radio-HPLC and radio-TLC method. Format: ADME, organism-based. The conditions noted are these: in vivo, in the assay text read “20 MBq” for “0.37 to 1.85 MBq”. In a few lines:
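Tumor-bearing C57BL/6J mice were sampled 3 and 24 h after i.v. tracer. Tissue was sonicated in CH3CN/water (3:2) with cold iodo standard and KI, then centrifuged. Urine was diluted and spiked; plasma was spiked, with CH3CN precipitation for TLC. Intact fraction came from silica radio-TLC (spot matching standard Rf) and radio-HPLC with precolumn/C18 column switching.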

On to `O=C(CN1Cc2ccccc2C1=O)NC1CCN(Cc2ccc([123I])cc2)CC1`, for which the Drug uptake in data set [1] came out at 18.1 % ID/g; in data set [2], 20.8 % ID/g; in data set [3], 41.4 % ID/g; in data set [4] it was 3.8 % ID/g. In data set [5], the Stability result was “Unstable”.
For `O=C(c1ccc2cccnc2n1)N1CCN(Cc2ccc([123I])cc2)CC1` the same measures were 19.4 % ID/g, 36 % ID/g, 35.1 % ID/g, 0.9 % ID/g and “Unstable”.
For `O=C(c1ccc2c(n1)NCCC2)N1CCN(Cc2ccc([123I])cc2)CC1`, the Drug uptake in data set [1] is 32.5 % ID/g; in data set [2], 56.4 % ID/g; in data set [3], 30.8 % ID/g; in data set [4], 0.8 % ID/g. Also, in data set [5], the Stability entry is “Unstable”.
`O=C(CN1Cc2ccccc2C1=O)N1C[C@H]2CN(Cc3ccc([123I])cc3)C[C@H]2C1`: the Drug uptake was found to be 10.4 % ID/g in data set [1], 18.5 % ID/g in data set [2], 18.4 % ID/g in data set [3] and 0.3 % ID/g in data set [4]. The Stability entry in data set [5] is “Unstable”.

The values above are taken from ChEMBL document CHEMBL3588831, “Synthesis and in Vivo Evaluation of [123I]Melanin-Targeted Agents” (J Med Chem, 2015).
